An excerpt weighted towards active compounds, which were near 1.1% of everything screened.
Arrestin-AP2 inh – blocks beta-arrestin peptide binding to AP2 adaptin | FITC-arrestin peptide / GST-AP2 beads, flow cytometry; AP2 beta2 appendage carries R879A mutation | inhibition, % at 10 µM | 340,000 tested, 0.31% active | AID 504490;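 active = inhibition above a set limit, near 3 SD of compounds lacking own fluorescence, cut at about 54% in these data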;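 note: plate controls were DMSO wells for no effect and 5 µM unlabelled arrestin peptide for full effect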
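System: GST-AP2 R879A glutathione beads | Also added: FITC-arrestin peptide, 50 nM | Times: 12 min plus 1 h, RT | Signal: Bead flow cytometry, FITC channel | Buffer or medium: PBS with 0.05% Tween 20 and 0.1% BSA | Read-out basis: Percent drop in bead-associated FITC signal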
FAS TE block – FAS thioesterase (human) inhibition; P49327; inhibition, % at 15 µM; recombinant FAS-TE, OMFH fluorogenic substrate, fluorescence endpoint; 360,000 tested, 0.67% active;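 active = compounds whose normalised, plate-corrected inhibition of enzyme fluorescence in the single-dose primary screen is 50% or more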;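 note: 0% = DMSO with enzyme and 100% = substrate without enzyme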
JMJD2C inh – inhibitors of human GASC-1 (JMJD2C) demethylase. inhibition, % at 2.35 µM. 330,000 tested, 0.069% active. Q9H3R0. AID 2099. GST-JMJD2C(1-420) H3K9me3 demethylation, DELFIA europium;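 active = more than half of a compound's replicate wells show inhibition beyond 50%, single wells judged on their own value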;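 note: signal counts dimethyl H3K9 product captured on neutravidin plate; 0% = median of DMSO wells and 100% = 0.3 times that DMSO median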
Target sequence (Q9H3R0 1-420 limits assumed): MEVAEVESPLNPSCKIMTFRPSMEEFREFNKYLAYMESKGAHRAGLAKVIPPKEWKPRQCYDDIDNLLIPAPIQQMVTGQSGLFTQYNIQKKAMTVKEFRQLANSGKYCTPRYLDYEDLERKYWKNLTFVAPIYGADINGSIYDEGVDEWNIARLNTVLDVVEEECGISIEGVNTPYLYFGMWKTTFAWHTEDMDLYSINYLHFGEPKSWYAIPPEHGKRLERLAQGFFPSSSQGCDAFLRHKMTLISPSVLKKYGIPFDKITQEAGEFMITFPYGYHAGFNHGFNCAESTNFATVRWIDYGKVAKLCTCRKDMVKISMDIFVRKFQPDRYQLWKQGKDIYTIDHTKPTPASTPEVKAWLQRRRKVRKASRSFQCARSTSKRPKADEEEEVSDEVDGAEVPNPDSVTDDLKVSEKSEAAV
SENP1 inh – SENP1 (human) catalytic domain inhibition. AID 624204. inhibition, % at 10 µM. Q9P0U3. recombinant SENP1 catalytic domain, CyPet-SUMO1-YPet FRET cleavage. 360,000 tested, 0.21% active;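 active = inhibition at least 30% at 10 µM, raw YFP signal under a set limit, fluorescence ratio 0.5 to 1.5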;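 note: 0% = enzyme with DMSO and 100% = no enzyme wells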
Target sequence (Q9P0U3 419-644 limits assumed): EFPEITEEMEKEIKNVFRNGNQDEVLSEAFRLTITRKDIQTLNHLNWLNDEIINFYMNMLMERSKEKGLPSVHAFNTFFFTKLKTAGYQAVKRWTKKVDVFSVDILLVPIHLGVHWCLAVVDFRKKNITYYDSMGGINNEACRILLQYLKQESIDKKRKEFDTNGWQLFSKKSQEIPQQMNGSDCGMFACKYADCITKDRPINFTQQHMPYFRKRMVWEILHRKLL
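Test system: recombinant human SENP1 catalytic domain, His6-tagged / Medium: pH 8 Tris buffer with EDTA, NaCl, BME, BSA, NP40, catalase / Also added: SUMO1 FRET substrate flanked by Cypet and Ypet, 25 nM / Times: 50 min reaction at room temperature / Signal: FRET, CFP and YFP emission / Control set: no-enzyme low control and enzyme-plus-DMSO high control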
Arr-AP2 CP1 – inhibitors of human beta-arrestin and AP2 interaction; shares compounds with Arrestin-AP2 inh; 1,300 tested, 2% active; GST-AP2 beads, FITC arrestin peptide binding, flow cytometry; GST-fused beta2-adaptin appendage, R879A mutant; inhibition, % at 10 µM;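 active = inhibition above a set limit, roughly 3 SD of non-fluorescent compound noise, cut at about 38% in these data; inactive = inhibition at or below that limit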;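 note: loss of bead fluorescence from 50 nM FITC arrestin peptide bound to appendage; 0% = negative control wells and 100% = excess unlabelled arrestin peptide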
GST-FITC bead – GST-GSH bead binding interference, counter-screen | shares compounds with Arrestin-AP2 inh | GST-fluorescein binding to GSH beads, fluorescence | inhibition, % at 10 µM | 1,300 tested, 2% active | AID 588338;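 active = inhibition above 50%, about 3 SD of the inhibition seen with non-fluorescent compounds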;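 note: fluorescein maleimide labelled GST captured on 4 micron glutathione beads; higher means more loss of bead fluorescence from quenching or blocked binding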
Starred values were filed as active, the others as inactive; . = no result shown.

SMILES | Arrestin-AP2 inh | FAS TE block | JMJD2C inh | SENP1 inh | Arr-AP2 CP1 | GST-FITC bead
O=C(Nc1ccc(Cl)cc1)Nc1cnccn1 | 9.6 | -3.2 | 6.9 | 4.1 | 16.2 | 4.8
Cc1cccc2cc(/C=C3\N=C(c4ccccc4)OC3=O)c(N3CCOCC3)nc12 | 67.3* | -28.4 | 5.8 | -3.8 | 13.7 | 22.8
CCOc1ccc(Nc2ncnc3c2nnn3Cc2ccccc2)cc1 | 36.4 | 2.6 | -13.3 | 0.9 | . | .
COc1ccc(CNC(=O)CCC(=O)c2ccc(F)cc2)cc1OC | 0.9 | -6.3 | -1.3 | 1.6 | . | .
CCCCc1ccc(NC(=O)CC(C)=O)cc1 | -3.5 | -2.5 | 9.8 | 5.1 | -8.7 | 1.3
CC1=C(C(=O)Nc2ccccc2)C(c2ccncc2)C(C#N)=C(SCC(=O)NC2CC2)N1 (stereo not given) | 13.3 | -3.9 | 1.6 | -2.3 | . | .
COc1cccc(NC(=O)c2cc(-c3ccc(C)o3)nc3ccccc23)c1 | 54.4* | 2.2 | 9.1 | -8.9 | -5.7 | 8.7
CC(C)(C)C(=O)NCc1ccc(C(=O)CSc2nnc(-c3ccncc3)n2C2CC2)s1 | 62.4* | -8.0 | . | -10.2 | -11.5 | 2.1
Cc1cc(C)c(NC(=O)CS)c(Cl)c1 | 25.9 | -25.1 | 11.1 | 1.1 | . | .
CCOC(=O)[C@H]1[C@H]2COc3ccc(C)cc3[C@@H]2N2C(=O)c3ccc(C)cc3NC(=O)[C@@]12C | -7.1 | 13.7 | 2.9 | 0.0 | . | .
O=C(NCC1CCCO1)c1cc2ccccc2o1 (stereo not given) | -3.9 | -7.3 | -5.8 | 1.2 | . | .
Cc1csc(=O)n1CC(=O)OCc1nnc(-c2ccc([N+](=O)[O-])cc2)o1 | 0.0 | -4.8 | -32.9 | 2.9 | . | .
CCOC(=O)[C@H]1[C@H]2COc3ccc(C)cc3[C@@H]2N2C(=O)c3ccc(F)cc3NC(=O)[C@@]12C | -0.3 | 9.1 | 5.0 | -0.2 | . | .
CN(C)C(CNC(=O)CNC(=O)c1ccc2ccccc2c1)c1ccccc1 (stereo not given) | 58.6* | -4.7 | -3.8 | 1.6 | 14.3 | -0.4
O=C(NCCc1cccc(F)c1)C1CCC(=O)N(CCCc2ccccc2)C1 (stereo not given) | 61.8* | -1.4 | -3.1 | 0.0 | -4.9 | -11.3
COc1ccc(C(=O)c2cc([N+](=O)[O-])ccc2N2CCOCC2)cc1 | -0.2 | 23.0 | -8.6 | 0.2 | . | .
O=C(NCc1cccc(F)c1)C1CCC(=O)N(CCc2cccc(F)c2)C1 (stereo not given) | -5.2 | -4.8 | -26.6 | 0.2 | -15.5 | .
CCc1ccccc1NC(=O)CNC(=O)c1cn(Cc2ccccc2)nc1-c1cccnc1 | 64.4* | -0.2 | 7.7 | 1.3 | -4.1 | 3.0
COc1ccc(C(=O)Nc2ccc3c(c2)OCCO3)c(OC)c1 | . | -0.9 | . | 1.1 | . | .
O=C(OCc1nnc(-c2ccccc2)o1)c1ccc([N+](=O)[O-])s1 | 69.8* | 6.7 | 7.3 | 2.1 | 15.1 | -3.8
N#CCCn1cc(/C=C2\NC(=S)N(c3ccccc3)C2=O)c(-c2ccc(F)cc2)n1 | -8.7 | 4.4 | -1.3 | -58.0 | . | .
O=C(NCc1ccccn1)c1ccc(/C=N/O)nc1 | -2.1 | -3.7 | 8.9 | -1.8 | . | .
Cc1cccc(S(=O)(=O)Nc2ccc(-c3ccc4nncn4n3)cc2)c1 | -13.8 | -1.6 | 6.6 | 9.0 | . | .
O=C(Nc1cccc(Cl)c1)Nc1cnccn1 | -4.3 | -3.4 | 0.6 | 0.7 | -1.5 | 2.1
Cn1c(=O)n(C)c2cc(N3CCCC3)c(NC(=O)c3cccc(F)c3)cc21 | -7.0 | 1.7 | 7.5 | -7.1 | 24.8 | -2.0
SMILES | Arrestin-AP2 inh | FAS TE block | JMJD2C inh | SENP1 inh | Arr-AP2 CP1 | GST-FITC bead
CN(C)c1nc(N(C)C)nc(N2CCCCC2)n1 | 29.0 | -5.8 | 2.1 | -0.2 | . | .
C=CCNc1nc(C(=O)OC(C)C(=O)c2ccc(C)cc2)cs1 (stereo not given) | 57.4* | -0.1 | 2.0 | 0.0 | -10.4 | -4.0
Cc1ccc2nc3c(c(C(=O)OCC(=O)NC4CCS(=O)(=O)C4)c2c1)CCCC3 (stereo not given) | 57.0* | -5.0 | 0.6 | 1.5 | 1.7 | -3.4
O=C(NCc1ccc(Cl)cc1)C1CCN(S(=O)(=O)c2cccc3nonc23)CC1 | 108.8* | -0.1 | 27.3 | 4.7 | 22.8 | 51.9*
CCCCOc1ccc(C(=O)OCC(=O)c2c(N)n(C)c(=O)n(C)c2=O)cc1 | -8.5 | 14.1 | 16.7 | -2.9 | -1.4 | 4.7
CCOC(=O)C1(Cc2cccc(Cl)c2)CCCN(C(=O)CN2C(=O)CSC2=O)C1 (stereo not given) | 61.7* | -0.3 | -10.8 | -0.7 | -7.2 | -5.9
CC(C)(C)NC(=O)NC(=O)CN1CCCCCCC1 | 61.9* | -7.2 | -4.2 | 1.5 | -12.1 | -4.4
Cc1ccc(S(=O)(=O)N(C)C[C@@H]2OCc3ccccc3-c3c(n(C)c4ccccc34)C(=O)N([C@H](C)CO)C[C@@H]2C)cc1 | . | 29.3 | . | 2.4 | . | .
N#C/C(=C\c1c(N2CCOCC2)nc2ccccn2c1=O)S(=O)(=O)c1ccccc1 | 8.8 | 11.6 | -6.0 | -42.5 | . | .
Cc1occc1C(=O)N/N=C/C1=C(N2CCOCC2)C(=C\c2ccc(Cl)cc2Cl)/CC1 | 98.1* | -2.5 | -4.6 | -25.7 | 3.1 | 2.1
CCCCC(CC)C(=O)Nc1ccccc1C#N (stereo not given) | 0.3 | -0.2 | -9.8 | 1.6 | . | .
CCOC(=O)C1(Cc2ccc(OC)cc2)CCN(C(=O)CCN2CCCC2=O)CC1 | 16.9 | -8.0 | 0.2 | 3.2 | . | .
COC(=O)/C(C#N)=C/c1ccc(-c2ccc(S(N)(=O)=O)cc2)o1 | -7.8 | -3.7 | 1.9 | -79.7 | . | .
Cc1sc2nc(CN3CCCC3)nc(N3CCC(C(N)=O)CC3)c2c1C | 21.7 | -6.6 | 15.0 | -27.5 | . | .
COc1ccccc1NS(=O)(=O)c1ccc(/C=C/C(=O)N2CCN(C(C)=O)CC2)cc1 | 22.6 | -0.8 | 3.9 | 4.5 | . | .
CC(=O)c1ccc(NS(=O)(=O)c2ccc([N+](=O)[O-])cc2)cc1 | -14.5 | 9.2 | . | 2.7 | . | .
CC1(C2CC2)NC(=O)N(CC(=O)Nc2ccc(Cl)c([N+](=O)[O-])c2)C1=O (stereo not given) | -0.4 | 25.9 | 10.0 | 1.5 | . | .
CCN(CC(=O)Nc1c(F)cccc1F)C(=O)CCNS(=O)(=O)c1ccc(C)c(C)c1 | 57.9* | -2.4 | 24.9 | 2.2 | -4.1 | 0.5
Cc1cnc(NC(=O)Nc2ccccc2)c(C)n1 | -2.8 | -3.4 | 4.7 | 2.0 | -14.4 | -2.4
O=C(O)CCN1CCN(S(=O)(=O)c2ccc3ccccc3c2)CC1 | 44.2 | -5.1 | 6.1 | -0.8 | . | .
COc1ccc(-c2nc(=S)n3ccsc3n2)cc1OC | 0.5 | -4.1 | 1.8 | -0.4 | . | .
Cc1ccc(OCCSc2nc3ccccc3n2CC(=O)O)cc1C | 54.2* | 3.9 | -0.4 | 1.8 | -0.6 | -2.6
COc1ccc(S(=O)(=O)N(C)C[C@H]2OCCCC[C@@H](C)Oc3ccc(NC(=O)CCC(F)(F)F)cc3C(=O)N([C@H](C)CO)C[C@@H]2C)cc1 | . | 20.4 | . | -1.4 | . | .
CCOCCCNS(=O)(=O)c1ccc(NC(=O)c2ccc(OC)c([N+](=O)[O-])c2)cc1 | 55.8* | 1.9 | 12.7 | 2.7 | 10.1 | 7.3
O=C1/C(=C/c2ccco2)SC(=S)N1CCC(=O)N1CCCCC1CCO (stereo not given) | 3.4 | 0.0 | 5.2 | -2.0 | . | .
O=C(C1=C(O)C(=O)N(CCCn2ccnc2)C1c1cccc(Br)c1)c1ccco1 (stereo not given) | 55.2* | -6.2 | -13.4 | 0.4 | 5.8 | 30.2
C[C@@H](C(=O)Nc1ccc2ccccc2c1)[C@@H]1C[C@@]1(C)[C@@H](NC(=O)c1cnccn1)c1ccccc1 | -6.3 | 15.2 | 6.0 | 0.5 | . | .
O=C(c1ccc(N2CCCC2)c([N+](=O)[O-])c1)N1CCN(S(=O)(=O)c2ccc(Cl)cc2)CC1 | 12.8 | 28.1 | -4.0 | -0.9 | . | .
COC(=O)c1ccc(NC(=O)Nc2ccc(OC)c(OC)c2)cc1 | -0.3 | -3.5 | 1.3 | 0.6 | . | .

Bioassay records from PubChem.
